Screening data: PubChem BioAssay, Johns Hopkins Ion Channel Center
MrgX1 agonist = agonists of human MrgX1 receptor; Q96LB2; MrgX1-HEK293 cells, Fluo-4 calcium fluorescence, agonist mode; stronger effect = higher value; B-score at 10 µM; 0.44% of 310,000 active;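 active = calcium response B-score plate-corrected fluorescence ratio at least 3 library SD, with starting fluorescence B-score inside 5 SD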
Target sequence (Q96LB2 whole entry, looked up): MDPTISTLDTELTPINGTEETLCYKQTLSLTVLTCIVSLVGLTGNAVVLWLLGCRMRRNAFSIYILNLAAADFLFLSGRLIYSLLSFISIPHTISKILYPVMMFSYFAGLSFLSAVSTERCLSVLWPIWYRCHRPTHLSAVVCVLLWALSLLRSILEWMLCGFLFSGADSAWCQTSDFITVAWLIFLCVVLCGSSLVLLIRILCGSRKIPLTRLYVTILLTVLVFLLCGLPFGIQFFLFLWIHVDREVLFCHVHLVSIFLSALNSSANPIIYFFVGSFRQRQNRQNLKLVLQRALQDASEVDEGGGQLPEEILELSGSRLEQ
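times = overnight plating, then 30 min 37 °C plus 30 min room-temperature dye loading | assay system = stable human MrgX1 HEK293 cell line | input = fifteen thousand cells per well | signal = kinetic calcium dye fluorescence, Fluo-4 NW | dosing = compound delivered in addition one of three | read-out = B-scored fluorescence response ratio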
MrgX1 antag = antagonists of human MrgX1 receptor | Q96LB2 | MRGX1-HEK293 calcium flux, Fluo-4, BAM8-22 antagonism; stronger effect = lower value | B-score at 10 µM | 1.3% of 310,000 active | AID 588676;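 active = calcium-response B-score plate-corrected more than 3 library SD below zero, starting fluorescence within 5 deviations, no agonist response on first addition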;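 also: peak minus trough fluorescence over baseline after final BAM8-22 challenge near maximal dose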
RGS4 inh = inhibitors of human RGS4; P49798; HEK293 M3R/RGS4 inducible, Fluo-4 calcium flux; stronger effect = higher value; triggered by carbachol at its EC20; B-score at 10 µM; 0.45% of 310,000 active; AID 463165;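 active = B-score, a plate-corrected calcium signal, over three deviations above library mean, with baseline fluorescence within five deviations of library mean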;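 also: RGS4 expression induced by doxycycline in cells with stable M3 receptor; B-score is computed from the integrated fluorescence ratio over baseline after carbachol; higher B-score means a larger calcium signal and so more RGS4 inhibition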
Target sequence (P49798 whole entry, looked up): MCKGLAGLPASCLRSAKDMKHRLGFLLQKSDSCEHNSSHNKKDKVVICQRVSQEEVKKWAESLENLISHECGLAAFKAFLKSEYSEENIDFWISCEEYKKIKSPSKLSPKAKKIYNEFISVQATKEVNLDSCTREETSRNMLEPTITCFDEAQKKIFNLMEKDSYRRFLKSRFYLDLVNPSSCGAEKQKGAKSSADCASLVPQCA
MrgX1 PAM = allosterically activates human MrgX1 receptor signaling. Q96LB2. MrgX1-HEK293, Fluo-4 calcium flux, FDSS; stronger effect = higher value. B-score at 10 µM. 0.63% of 310,000 active;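 active = plate-corrected calcium response at least 3 library SD above typical, normal starting fluorescence, not activating the receptor alone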;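 also: compound read alongside a low EC10 to EC30 dose of BAM8-22 agonist; peak minus trough fluorescence over baseline measured at the second addition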
RGS4 pot = potentiators or activators of RGS4 | AID 463111 | 0.92% of 310,000 active | HEK293 M3R/inducible RGS4, carbachol calcium flux Fluo4; stronger effect = lower value | B-score at 10 µM;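 active = B-score of the integrated calcium signal more than 4 SD below the library mean, with starting fluorescence not abnormally high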;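 also: negative B-score means reduced calcium response which marks RGS4 activation or potentiation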
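Assay system: HEK293 FlpIn-TREx cells, stable M3R, doxycycline-inducible RGS4 / Probe or stimulus: carbachol, ECmax concentration / Times: overnight RGS4 induction, 30 min dye load 37 °C, 20 min compound RT / Signal: kinetic calcium fluorescence imaging with Fluo4-AM dye, 2 µM / Measure: Agonist-evoked peak-minus-minimum fluorescence over baseline, integrated ratio, B score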
* hit, by the source's call. A selection: hits, their analogues and other compounds. The true share with any hit is near 3.5%.

How did CCOC(=O)c1[nH]c2ccc(F)cc2c1NC(=O)CCN1CCOCC1 do in these assays?
MrgX1 agonist: inactive; MrgX1 antag: inactive; RGS4 inh: inactive; MrgX1 PAM: inactive; RGS4 pot: inactive

Results for CCOc1ccc(N2C(=O)C3CC(C)=C(C)CC3C2=O)c([N+](=O)[O-])c1 (configuration not stated) ?
MrgX1 agonist: inactive; MrgX1 antag: inactive; RGS4 inh: inactive; MrgX1 PAM: inactive; RGS4 pot: inactive

How did COc1ccc(C2=NOC(C(=O)NCCN3CCOCC3)C2)cc1 (configuration not stated) do in these assays?
MrgX1 agonist: inactive; MrgX1 antag: inactive; RGS4 inh: inactive; MrgX1 PAM: inactive; RGS4 pot: inactive

What do the screens show for `Cc1ccc(-n2cccc2/C=C2/C(=N)N3C(=NC2=O)SN=C3S(C)(=O)=O)cc1Cl`?
MrgX1 agonist: inactive; MrgX1 antag: inactive; MrgX1 PAM: inactive

Results for COC(=O)CN1C2=NCCCN2c2ccccc21 ?
MrgX1 agonist: inactive; MrgX1 antag: inactive; RGS4 inh: inactive; MrgX1 PAM: inactive; RGS4 pot: inactive

How did CCc1noc(C)c1C(=O)NCCc1ccc(S(N)(=O)=O)cc1 do in these assays?
MrgX1 agonist: inactive; MrgX1 antag: inactive; RGS4 inh: inactive; MrgX1 PAM: inactive; RGS4 pot: inactive

How did C=C1C(=O)C=C2CN(C(=O)c3ccccc3)[C@@](Cc3ccc(F)cc3)(C(=O)OC)[C@@H]12 do in these assays?
MrgX1 agonist: 47*; MrgX1 antag: inactive; RGS4 inh: 15*; MrgX1 PAM: inactive; RGS4 pot: inactive

How did Clc1ccc(Oc2ncnc3oc(-c4ccccc4)cc23)cc1 do in these assays?
MrgX1 agonist: inactive; MrgX1 antag: inactive; RGS4 inh: inactive; MrgX1 PAM: inactive; RGS4 pot: inactive

What do the screens show for `O=C(c1ccccc1Cl)N1CCNCC1`?
MrgX1 agonist: inactive; MrgX1 antag: inactive; RGS4 inh: inactive; MrgX1 PAM: inactive; RGS4 pot: inactive

Results for COc1ccc(C2=NOC(C(=O)NCCCN3CCOCC3)C2)cc1 (configuration not stated) ?
MrgX1 agonist: inactive; MrgX1 antag: -5.1*; RGS4 inh: inactive; MrgX1 PAM: inactive; RGS4 pot: inactive

What do the screens show for `COc1ccc(S(=O)(=O)N2CCCCCC2)cc1C(=O)N(C)Cc1ccc(Cl)cc1Cl`?
MrgX1 agonist: inactive; MrgX1 antag: inactive; RGS4 inh: inactive; MrgX1 PAM: 14*; RGS4 pot: inactive

How did CC1CCCCN1CC(=O)NC(c1ccccc1)c1ccccc1 (configuration not stated) do in these assays?
MrgX1 agonist: inactive; MrgX1 antag: inactive; RGS4 inh: inactive; MrgX1 PAM: inactive; RGS4 pot: -7.3*

What do the screens show for `O=C(Oc1ccc(-c2cnc3ccccc3n2)cc1)c1cc([N+](=O)[O-])ccc1Cl`?
MrgX1 agonist: inactive; MrgX1 antag: -4.9*; RGS4 inh: inactive; MrgX1 PAM: inactive; RGS4 pot: inactive

Results for CCCCCN1C(=O)/C(=C/c2c(N3CCc4ccccc4C3)nc3ccccn3c2=O)SC1=S ?
MrgX1 agonist: inactive; MrgX1 antag: -8.7*; RGS4 inh: inactive; MrgX1 PAM: inactive; RGS4 pot: inactive

What do the screens show for `CCC(C)Nc1nc2c(c(=O)[nH]c(=O)n2C)n1CCOc1ccccc1` (configuration not stated)?
MrgX1 agonist: inactive; MrgX1 antag: inactive; RGS4 inh: inactive; MrgX1 PAM: inactive; RGS4 pot: inactive

How did O=C(O)CCCCn1c(SCC(=O)Nc2ccccc2C(F)(F)F)nc2ccsc2c1=O do in these assays?
MrgX1 agonist: inactive; MrgX1 antag: inactive; RGS4 inh: inactive; MrgX1 PAM: inactive; RGS4 pot: inactive

Results for Cc1ccc(-n2c(SCC(=O)N/N=C/c3c(C)nn(-c4ccccc4)c3C)nc3ccccc3c2=O)cc1 ?
MrgX1 agonist: inactive; MrgX1 antag: -6.4*; RGS4 inh: inactive; MrgX1 PAM: inactive; RGS4 pot: inactive

What do the screens show for `O=S(=O)(Nc1ccc2c(c1)OCO2)c1cccs1`?
MrgX1 agonist: inactive; MrgX1 antag: inactive; RGS4 inh: inactive; MrgX1 PAM: inactive; RGS4 pot: inactive

What do the screens show for `CCC(C)N1C(=O)/C(=C/c2c(NCCCOC(C)C)nc3c(C)cccn3c2=O)SC1=S` (configuration not stated)?
MrgX1 agonist: inactive; MrgX1 antag: -11*; MrgX1 PAM: inactive

How did COc1cc(/C=C2/C(=N)N3OC(C)=CC3=NC2=O)ccc1OCCOc1ccc(C)cc1 do in these assays?
MrgX1 agonist: inactive; MrgX1 antag: -4.9*; RGS4 inh: inactive; MrgX1 PAM: inactive; RGS4 pot: inactive

How did CCOC(=O)c1ccc(CC(=O)c2ccc(O)cc2O)o1 do in these assays?
MrgX1 agonist: inactive; MrgX1 antag: inactive; RGS4 inh: inactive; MrgX1 PAM: inactive; RGS4 pot: inactive

What do the screens show for `O=C(Cn1nnc(-c2ccc(CN3CCOCC3)cc2)n1)N1CCCc2ccccc21`?
MrgX1 agonist: inactive; MrgX1 antag: inactive; RGS4 inh: inactive; MrgX1 PAM: inactive; RGS4 pot: inactive

How did COc1ccc(CN(CCC(c2ccccc2)c2ccc(OC(C)C)cc2)C(=O)CCl)cc1OC (configuration not stated) do in these assays?
MrgX1 agonist: inactive; MrgX1 antag: inactive; RGS4 inh: inactive; MrgX1 PAM: 10*; RGS4 pot: -7.1*

How did CCC(CC)c1nn2c(N)c(/C=C3\C=Nc4ccccc43)c(=O)nc2s1 do in these assays?
MrgX1 agonist: inactive; MrgX1 antag: inactive; RGS4 inh: inactive; MrgX1 PAM: inactive; RGS4 pot: inactive

Results for COCc1ccc(C(=O)N(C)CC2CCCN(CCc3ccc(OC)cc3)C2)o1 (configuration not stated) ?
MrgX1 agonist: inactive; MrgX1 antag: inactive; RGS4 inh: inactive; MrgX1 PAM: inactive; RGS4 pot: -7.5*

Results for Cc1ccc(NC(=O)CC(C)CC2=NS(=O)(=O)c3ccccc3N2)cc1 (configuration not stated) ?
MrgX1 agonist: inactive; MrgX1 antag: inactive; RGS4 inh: inactive; MrgX1 PAM: inactive; RGS4 pot: inactive

What do the screens show for `CC1(C)OC(=O)C(=CNc2ccccc2)C(=O)O1`?
MrgX1 agonist: inactive; MrgX1 antag: -7.3*; RGS4 inh: inactive; MrgX1 PAM: inactive; RGS4 pot: inactive

What do the screens show for `CC(=O)Oc1ccccc1/C=C1\CCOC1=O`?
MrgX1 agonist: inactive; MrgX1 antag: inactive; RGS4 inh: inactive; MrgX1 PAM: inactive; RGS4 pot: inactive

How did COC(=O)CSc1nnc(-c2cccc(NC(=O)c3ccc(C)cc3)c2)n1C do in these assays?
MrgX1 agonist: inactive; MrgX1 antag: inactive; RGS4 inh: inactive; MrgX1 PAM: inactive; RGS4 pot: inactive

Results for CC1(C)CCc2c([nH]c3ccccc3c2=O)O1 ?
MrgX1 agonist: inactive; MrgX1 antag: inactive; RGS4 inh: inactive; MrgX1 PAM: inactive; RGS4 pot: -7*
